Experiments:
[1] = tested on: Human immunodeficiency virus 2; experiment: Antiviral activity against HIV2 ROD in CEM cells assessed as inhibition of virus-induced cytopathogenicity after 4 days; format: functional, organism-based; settings: Human immunodeficiency virus 2, ROD, CCRF-CEM, 96 h
How it was run: (§1)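 CEM cells at 4 × 10⁵/mL infected with about 100 CCID₅₀ per mL of cell suspension (HIV-1 IIIB or HIV-2 ROD). Infected suspension mixed 1:1 with serial compound dilutions. Giant cell formation scored microscopically after 4 days. EC₅₀ is the concentration inhibiting virus-induced cytopathicity by 50%.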

[2] = Cytotoxicity against mock-infected human CEM cells assessed as reduction of cell viability after 4 days; format: cell-based; settings: mock-infected CEM (CCRF-CEM) cells
How it was run: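 Mock-infected CEM cells, plated as in the parallel infection assay at 4 × 10⁵/mL, mixed 1:1 with serial compound dilutions. CC₅₀ is the concentration reducing the number of viable cells by 50%.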

[3] = tested on: Human immunodeficiency virus 1; experiment: Antiviral activity against HIV1 3B in CEM cells assessed as inhibition of virus-induced cytopathogenicity after 4 days; format: functional, organism-based; settings: Human immunodeficiency virus 1, 3B, CCRF-CEM, 96 h; how it was run: as §1
[4] = tested on: Human immunodeficiency virus 1; experiment: Antiviral activity against HIV1 in MT4 cells; format: functional, organism-based; settings: Human immunodeficiency virus 1, MT4

With `CCn1c(=O)c(C)cn([C@@H]2O[C@H](CO[Si](C)(C)C(C)(C)C)[C@@]3(NS(=O)(=O)C(c4ccccc4)=C3N)[C@H]2O[Si](C)(C)C(C)(C)C)c1=O` the EC50 [1] was greater than 50 µM, the CC50 at 96 h [2] was no less than 10 µM and the EC50 [3] was greater than 50 µM.

With `Cc1cn([C@@H]2O[C@H](CO[Si](C)(C)C(C)(C)C)[C@@]3(NS(=O)(=O)C(c4ccccc4)=C3N)[C@H]2O[Si](C)(C)C(C)(C)C)c(=O)n(C)c1=O` the EC50 [1] was greater than 50 µM, the CC50 at 96 h [2] was no less than 10 µM and the EC50 [3] was greater than 50 µM.

`Cc1cn([C@@H]2O[C@H](CO[Si](C)(C)C(C)(C)C)[C@]3(C(N)=C(c4ccccc4)S(=O)(=O)N3C)[C@H]2O[Si](C)(C)C(C)(C)C)c(=O)n(C)c1=O` showed an EC50 [1] greater than 2 µM, a CC50 at 96 h [2] of 10.9 µM and an EC50 [3] greater than 2 µM.

`Cc1cn([C@@H]2O[C@H](CO[Si](C)(C)C(C)(C)C)[C@@]3(NS(=O)(=O)C(c4ccccc4)=C3N)[C@H]2O[Si](C)(C)C(C)(C)C)c(=O)n(C(=O)OC(C)(C)C)c1=O` showed an EC50 [1] of 30 µM, a CC50 at 96 h [2] of no less than 10 µM and an EC50 [3] greater than 50 µM.

Compound `Cc1cn([C@@H]2O[C@H](CO[Si](C)(C)C(C)(C)C)[C@@]3(NS(=O)(=O)C(c4ccccc4)=C3N)[C@H]2O[Si](C)(C)C(C)(C)C)c(=O)[nH]c1=O` has an EC50 [1] of no less than 2 µM, a CC50 at 96 h [2] of no less than 10 µM and an EC50 [3] of no less than 2 µM.

`Cc1cn([C@@H]2O[C@H](CO[Si](C)(C)C(C)(C)C)[C@@]3(NS(=O)(=O)C=C3N)[C@H]2O[Si](C)(C)C(C)(C)C)c(=O)[nH]c1=O` gave an EC50 [4] of 0.13 µM, an EC50 [1] greater than 100 µM and a CC50 at 96 h [2] of 19.1 µM. It also gave an EC50 [3] of 0.33 µM.

Compound `Cc1cn([C@@H]2O[C@H](CO[Si](C)(C)C(C)(C)C)[C@@]3(OS(=O)(=O)C=C3N)[C@H]2O[Si](C)(C)C(C)(C)C)c(=O)[nH]c1=O` has an EC50 [1] greater than 4 µM and a CC50 at 96 h [2] of 16 µM.

Source: ChEMBL document CHEMBL1144701, “Synthesis and anti-HIV1 biological activity of novel 5''-ATSAO compounds” (Bioorg Med Chem, 2008)
